The values below come from ChEMBL document CHEMBL5042469, “Unique Molecular Interaction with the Histone Deacetylase 6 Catalytic Tunnel: Crystallographic and Biological Characterization of a Model Chemotype” (J Med Chem, 2021).

One may read the IC50 as the concentration at which inhibition is half-maximal.

Data set [1] concerns the target Polyamine deacetylase HDAC10 (Homo sapiens, UniProt Q969S8). Briefly: Inhibition of full length human HDAC10 using FAM-labeled acetylated peptide as substrate by electrophoretic mobility shift assay. The gist of the method:
(§1)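 Full-length human HDAC isoform enzymatic assay by electrophoretic mobility shift, using a FAM-labelled acetylated peptide substrate. […] Values are the mean of duplicate experiments with 95% confidence intervals.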
(In general: In EMSA bound probe runs differently from free probe, usually more slowly.)

Data set [2] is described as follows: Half life in Balb/c mouse at 50 mg/kg, ip by LC-MS/MS analysis. It counts as ADME, organism-based. The conditions noted are these: in vivo. In short, it runs like this: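 Male BALB/c mice received a single intraperitoneal dose from a 50 mg/mL solution in 5% DMSO, 30% PEG400, 1% Tween80 and 64% saline. Blood was collected at several time points and the compound quantified by triple-quadrupole LC-MS/MS.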

Data set [3] has as its system MV4-11. Briefly: Induction of apoptosis in human MV4-11 cells assessed as early apoptotic cells at 0.50 uM incubated for 15 mins by Annexin-V/FITC staining based FACS analysis (reference value: 0.70%). The class given is functional. The conditions noted are these: dose 0.5 µM, 0.25 h. In short, it runs like this: (§2)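 MV4-11 cells were dosed, then washed twice in cold PBS and resuspended in binding buffer at 1×10^6 cells/mL. Cells were stained with FITC-annexin V and propidium iodide for 15 min in the dark, diluted with binding buffer and analysed by flow cytometry within 1 h. Quadrants: LL viable, LR early apoptotic, UR late apoptotic. Duplicate experiments averaged; DMSO control.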
In general terms: In flow cytometry, cells or beads pass a laser one at a time.

Data set [4] deals with Histone deacetylase 2 (Homo sapiens, UniProt Q92769). Briefly: Inhibition of full length human HDAC2 using FAM-labeled acetylated peptide as substrate by electrophoretic mobility shift assay. In short, it runs like this:
as §1

Data set [5] deals with MV4-11. Description: Induction of apoptosis in human MV4-11 cells assessed as viable cells at 0.25 uM incubated for 15 mins by Annexin-V/FITC staining based FACS analysis (reference value: 35.53%). It counts as functional. The conditions noted are these: MV4-11, 0.25 h, read-out: Activity. In short, it runs like this:
as §2

For data set [6], the target named is T1, Protein deacetylase HDAC6 (Homo sapiens, UniProt Q9UBN7).
T1 sequence (Q9UBN7 whole entry): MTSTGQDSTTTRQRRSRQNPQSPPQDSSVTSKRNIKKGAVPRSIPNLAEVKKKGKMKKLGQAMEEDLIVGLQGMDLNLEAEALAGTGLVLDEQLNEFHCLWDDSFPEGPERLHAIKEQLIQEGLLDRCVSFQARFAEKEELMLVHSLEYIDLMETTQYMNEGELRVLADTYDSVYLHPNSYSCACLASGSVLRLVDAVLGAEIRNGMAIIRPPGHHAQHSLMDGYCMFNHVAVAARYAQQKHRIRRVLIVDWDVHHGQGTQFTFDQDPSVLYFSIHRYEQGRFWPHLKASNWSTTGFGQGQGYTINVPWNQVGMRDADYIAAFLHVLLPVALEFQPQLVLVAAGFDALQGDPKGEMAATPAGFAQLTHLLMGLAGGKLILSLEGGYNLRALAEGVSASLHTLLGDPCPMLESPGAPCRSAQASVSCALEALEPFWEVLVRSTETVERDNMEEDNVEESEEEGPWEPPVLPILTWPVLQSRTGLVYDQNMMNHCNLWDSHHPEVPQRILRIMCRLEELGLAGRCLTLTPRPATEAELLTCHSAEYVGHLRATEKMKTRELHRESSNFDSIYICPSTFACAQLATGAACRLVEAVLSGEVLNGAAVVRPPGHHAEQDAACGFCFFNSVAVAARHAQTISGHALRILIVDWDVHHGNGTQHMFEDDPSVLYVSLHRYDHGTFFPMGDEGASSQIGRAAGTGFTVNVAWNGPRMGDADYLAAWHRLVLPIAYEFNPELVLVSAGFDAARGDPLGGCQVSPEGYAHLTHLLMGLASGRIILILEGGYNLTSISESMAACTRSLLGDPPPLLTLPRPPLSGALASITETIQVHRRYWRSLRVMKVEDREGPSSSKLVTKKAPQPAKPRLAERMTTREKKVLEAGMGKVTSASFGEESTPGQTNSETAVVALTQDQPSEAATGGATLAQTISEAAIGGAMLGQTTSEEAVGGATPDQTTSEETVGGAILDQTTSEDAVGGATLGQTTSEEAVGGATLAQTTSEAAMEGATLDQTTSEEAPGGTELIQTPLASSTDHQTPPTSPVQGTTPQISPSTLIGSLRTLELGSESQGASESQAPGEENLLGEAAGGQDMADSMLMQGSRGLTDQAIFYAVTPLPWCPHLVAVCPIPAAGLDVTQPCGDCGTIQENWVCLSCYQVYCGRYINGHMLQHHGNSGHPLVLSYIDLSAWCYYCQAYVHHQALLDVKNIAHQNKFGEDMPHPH
Description: Inhibition of full length human HDAC6 preincubated for 3 hrs.

Data set [7] relates to MV4-11. Briefly: Induction of apoptosis in human MV4-11 cells assessed as late apoptotic cells at 1 uM incubated for 15 mins by Annexin-V/FITC staining based FACS analysis (reference value: 4.17%). The following applies: 0.25 h. It counts as functional. The gist of the method: as §2
Data set [8] has as its system MV4-11. Description: Induction of apoptosis in human MV4-11 cells assessed as late apoptotic cells at 0.25 uM incubated for 15 mins by Annexin-V/FITC staining based FACS analysis (reference value: 4.17%). The class given is functional. The gist of the method: as §2
The subject of data set [9] is MV4-11. Briefly: Induction of apoptosis in human MV4-11 cells assessed as early apoptotic cells at 1 uM incubated for 15 mins by Annexin-V/FITC staining based FACS analysis (reference value: 0.70%). It counts as functional. The conditions noted are these: 0.25 h. In short, it runs like this:
as §2

Data set [10] deals with Ramos. Briefly: Anti-proliferative activity against human Ramos cells assessed as cell viability measured after 72 hrs by Cell-Titer assay. It counts as functional, cell-based. The gist of the method: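 Cells were plated in 96-well plates and received compound or vehicle (0.5% DMSO) 24 h later. CellTiter-Blue was added at 72 h and fluorescence read at 560/590 nm. IC50 derived by non-linear regression.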

In data set [11] the test system is MV4-11. Briefly: Induction of apoptosis in human MV4-11 cells assessed as viable cells at 1 uM incubated for 15 mins by Annexin-V/FITC staining based FACS analysis (reference value: 35.53%). The following applies: MV4-11, 0.25 h, read-out: Activity. It counts as functional. In short, it runs like this:
as §2

The test system of data set [12] is MV4-11. Briefly: Induction of apoptosis in human MV4-11 cells assessed as viable cells at 4 uM incubated for 15 mins by Annexin-V/FITC staining based FACS analysis (reference value: 35.53%). The class given is functional. The following applies: MV4-11, 0.25 h, read-out: Activity. In short, it runs like this: as §2
Data set [13] deals with MV4-11. Description: Induction of apoptosis in human MV4-11 cells assessed as late apoptotic cells at 1 uM incubated for 15 mins by Annexin-V/FITC staining based FACS analysis (reference value: 4.36%). It counts as functional. The following applies: 0.25 h. The gist of the method:
as §2

The test system of data set [14] is MV4-11. Description: Induction of apoptosis in human MV4-11 cells assessed as early apoptotic cells at 4 uM incubated for 15 mins by Annexin-V/FITC staining based FACS analysis (reference value: 7.28%). The class given is functional. The conditions noted are these: 0.25 h. The gist of the method: as §2
Data set [15] concerns MV4-11. Briefly: Induction of apoptosis in human MV4-11 cells assessed as early apoptotic cells at 1 uM incubated for 15 mins by Annexin-V/FITC staining based FACS analysis (reference value: 7.28%). It counts as functional. The conditions noted are these: 0.25 h. In short, it runs like this:
as §2

Data set [16] has as its system MV4-11. Briefly: Induction of apoptosis in human MV4-11 cells assessed as early apoptotic cells at 0.50 uM incubated for 15 mins by Annexin-V/FITC staining based FACS analysis (reference value: 7.28%). The class given is functional. The conditions noted are these: dose 0.5 µM, 0.25 h. The gist of the method:
as §2

Data set [17] deals with MV4-11. Description: Induction of apoptosis in human MV4-11 cells assessed as viable cells at 0.25 uM incubated for 15 mins by Annexin-V/FITC staining based FACS analysis (reference value: 84.58%). It counts as functional. The conditions noted are these: MV4-11, 0.25 h, read-out: Activity. The gist of the method:
as §2

Sequence of Polyamine deacetylase HDAC10 (Q969S8 whole entry, canonical isoform): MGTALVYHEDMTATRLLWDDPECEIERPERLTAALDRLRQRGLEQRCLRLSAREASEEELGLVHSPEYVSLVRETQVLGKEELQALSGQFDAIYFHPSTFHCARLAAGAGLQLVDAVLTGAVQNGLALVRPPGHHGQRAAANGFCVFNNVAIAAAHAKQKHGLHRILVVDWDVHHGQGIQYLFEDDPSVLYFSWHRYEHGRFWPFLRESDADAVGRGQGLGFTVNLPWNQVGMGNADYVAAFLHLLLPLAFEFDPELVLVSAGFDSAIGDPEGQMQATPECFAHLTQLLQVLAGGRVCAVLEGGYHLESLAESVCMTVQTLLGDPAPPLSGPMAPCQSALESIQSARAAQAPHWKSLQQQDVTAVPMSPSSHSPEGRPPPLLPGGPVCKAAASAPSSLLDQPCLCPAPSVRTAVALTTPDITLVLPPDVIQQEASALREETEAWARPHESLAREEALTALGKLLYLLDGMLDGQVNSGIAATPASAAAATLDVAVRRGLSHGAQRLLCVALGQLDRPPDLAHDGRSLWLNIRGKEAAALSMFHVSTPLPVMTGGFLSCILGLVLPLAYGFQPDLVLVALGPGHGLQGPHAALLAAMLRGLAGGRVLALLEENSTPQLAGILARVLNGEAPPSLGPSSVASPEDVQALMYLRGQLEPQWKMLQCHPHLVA
Sequence of Histone deacetylase 2 (Q92769 whole entry): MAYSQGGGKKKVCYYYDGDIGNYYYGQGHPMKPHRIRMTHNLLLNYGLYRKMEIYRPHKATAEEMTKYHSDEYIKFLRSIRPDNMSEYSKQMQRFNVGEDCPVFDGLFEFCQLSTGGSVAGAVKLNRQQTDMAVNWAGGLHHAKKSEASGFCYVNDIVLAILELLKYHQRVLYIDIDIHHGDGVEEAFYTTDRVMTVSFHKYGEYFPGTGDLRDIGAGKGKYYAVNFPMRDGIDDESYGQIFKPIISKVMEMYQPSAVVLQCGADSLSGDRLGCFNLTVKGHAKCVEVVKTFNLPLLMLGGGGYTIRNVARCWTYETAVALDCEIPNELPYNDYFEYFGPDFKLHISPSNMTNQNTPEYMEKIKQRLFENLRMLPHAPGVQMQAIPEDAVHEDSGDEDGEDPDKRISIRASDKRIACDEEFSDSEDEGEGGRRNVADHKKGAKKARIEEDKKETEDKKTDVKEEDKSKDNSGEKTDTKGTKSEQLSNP

Regarding `O=C(NO)c1ccc(CN(Cc2cccnc2)S(=O)(=O)c2cc(F)c(F)c(F)c2F)cc1`, the IC50 in [1] turned out to be 572 nM; in [4], 4970 nM; in data set [6], 2 nM; in data set [10], 300 nM. The compound also registered a t1/2 in data set [2] of 1.7 h. For the same compound, the Activity in data set [3] was found to be 1.24%; in [7], 6.87%; in data set [8] it was 3.29%; in [9], 1.84%. In addition, in data set [5], the viability at 0.25 µM worked out at 33.1%. The viability at 1 µM in data set [11] was determined as 17.1%. Moreover, the viability at 4 µM in [12] worked out at 7.96%.

For `O=C(CCCCCCNC(=O)c1cnc(N(c2ccccc2)c2ccccc2Cl)nc1)NO` [CITARINOSTAT], the Activity amounted to 9.54% in [13], 38.98% in data set [14], 16.25% in data set [15] and 10.02% in data set [16]. Further, the viability at 0.25 µM in data set [17] was determined as 84.3%.
